The list is not random: actives were taken first. Their share in the collection is about 3.5%.
MrgX1 allo act: allosterically activates human MrgX1 receptor signaling; Q96LB2; B-score at 10 µM; MrgX1-HEK293, Fluo-4 calcium flux, FDSS; active compounds read high; 0.63% of 310,000 active;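 active = plate-corrected calcium response at least 3 library SD above typical, normal starting fluorescence, not activating the receptor alone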;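 also: compound read alongside a low EC10 to EC30 dose of BAM8-22 agonist; peak minus trough fluorescence over baseline measured at the second addition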
RGS4 pot: potentiators or activators of RGS4; 0.92% of 310,000 active; HEK293 M3R/inducible RGS4, carbachol calcium flux Fluo4; active compounds read low; B-score at 10 µM;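 active = B-score of the integrated calcium signal more than 4 SD below the library mean, with starting fluorescence not abnormally high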;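 also: negative B-score means reduced calcium response which marks RGS4 activation or potentiation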
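Material: Inducible-RGS4 HEK293 cells carrying M3 receptor; also added: carbachol at ECmax as muscarinic agonist stimulus; incubation: compound preincubation 20 min at room temperature before agonist; signal: Fluo4-AM (2 µM) calcium-flux fluorescence, kinetic read; measure: integrated calcium ratio converted to B score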
MrgX1 agonist: activates human MrgX1 receptor signaling; Q96LB2; MrgX1-HEK293 cells, Fluo-4 calcium fluorescence, agonist mode; active compounds read high; B-score at 10 µM; 0.44% of 310,000 active; AID 588627;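 active = calcium response B-score plate-corrected fluorescence ratio at least 3 library SD, with starting fluorescence B-score inside 5 SD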
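Material: MrgX1-expressing HEK293 cells; input: 15,000 cells per well; doses: test compound given as first of three sequential additions; schedule: overnight plating before 1 h dye loading; technique: Fluo-4 NW calcium-flux fluorescence, kinetic read; evaluation: baseline-normalised fluorescence change ratio, B-scored; control set: plate-wise positive and negative controls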
MrgX1 antag: blocks BAM8-22 activation of human MrgX1 receptor | Q96LB2 | MRGX1-HEK293 calcium flux, Fluo-4, BAM8-22 antagonism; active compounds read low | B-score at 10 µM | 1.3% of 310,000 active | AID 588676;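 active = calcium-response B-score plate-corrected more than 3 library SD below zero, starting fluorescence within 5 deviations, no agonist response on first addition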;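 also: peak minus trough fluorescence over baseline after final BAM8-22 challenge near maximal dose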
RGS4 block: human RGS4 inhibition. AID 463165. 0.45% of 310,000 active. HEK293 M3R/RGS4 inducible, Fluo-4 calcium flux; active compounds read high; triggered by carbachol at its EC20. B-score at 10 µM. P49798;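 active = B-score, a plate-corrected calcium signal, over three deviations above library mean, with baseline fluorescence within five deviations of library mean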;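 also: RGS4 expression induced by doxycycline in cells with stable M3 receptor; B-score is computed from the integrated fluorescence ratio over baseline after carbachol; higher B-score means a larger calcium signal and so more RGS4 inhibition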
Target sequence (P49798 whole entry, looked up): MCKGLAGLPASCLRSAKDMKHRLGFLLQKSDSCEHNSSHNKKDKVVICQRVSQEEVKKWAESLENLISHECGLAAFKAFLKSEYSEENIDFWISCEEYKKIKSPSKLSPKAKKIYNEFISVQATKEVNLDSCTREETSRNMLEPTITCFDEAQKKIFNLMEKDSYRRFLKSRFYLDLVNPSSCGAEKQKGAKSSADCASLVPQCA
RGS4 block valid: validation of RGS4 inhibitors | shares compounds with RGS4 block | HEK293 M3R/RGS4, carbachol calcium Fluo-4 fluorescence; carbachol added at its EC20; 0 = buffer wells, 100 = carbachol control | calcium response, % at 10 µM | 65% of 1,700 active;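 active = duplicate-averaged calcium response above the buffer-only control mean plus 5 SD of those controls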;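 also: integrated fluorescence ratio F max minus min over baseline F0; higher response in RGS4-induced cells means RGS4 inhibition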
M3R Ca ctr: checks RGS4 inhibitor effects in non-induced HEK293 M3R cells. activity (percent), % at 10 µM. shares compounds with RGS4 block. carbachol calcium Fluo-4; submaximal (EC20) carbachol stimulus; buffer wells 0%, carbachol control wells 100%. 20% of 1,900 active; call rule not given here;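 also: RGS4 induction absent so cells express M3R without RGS4; higher means more calcium signal and flags a non-specific hit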
RGS4 inh ctr2: signal in non-induced cells without carbachol, RGS4 inhibitor counter-screen; shares compounds with RGS4 block; HEK293 M3R/RGS4 non-induced, Fluo-4 calcium, no carbachol; normalised: buffer wells 0%, carbachol wells 100%; calcium response (agonist-mode artifact), % at 10 µM; 22% of 1,900 active; AID 493001;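 active = duplicate-averaged calcium rise in uninduced cells above buffer wells' mean plus 5 SD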
Numbers without * were called inactive; i = inactive; . = no result given.

SMILES | MrgX1 allo act | RGS4 pot | MrgX1 agonist | MrgX1 antag | RGS4 block | RGS4 block valid | M3R Ca ctr | RGS4 inh ctr2
Oc1ccc(-c2n[nH]c(C(F)(F)F)c2-c2ccccc2)c(O)c1 | i | i | i | i | 25* | 48%* | 46%* | i
Cc1ccc2c(c1)N(C(=O)CCC(=O)NCc1ccccn1)CC(C)O2 (stereo unspecified) | i | i | i | i | i | . | . | .
COc1cc(/C=C(\C#N)C(N)=O)ccc1OS(=O)(=O)c1ccc(C)cc1 | i | i | 43* | i | 4.9* | 30%* | 40%* | 31%*
O=C(CSc1ccc(-c2ccc(-n3cccn3)cc2)nn1)Nc1ccccc1F | i | i | i | i | i | . | . | .
O=C(Cc1ccccc1)Nc1cccc(N2C(=O)C=CC2=O)c1 | i | i | i | i | 7.5* | 12%* | i | 42%*
COc1ccc(-c2c(-c3ccc(O)cc3O)n[nH]c2C(F)(F)F)cc1 | i | i | i | i | 10* | 35%* | 35%* | 20%*
CNc1nc(N)c([N+](=O)[O-])c(NC2CCCCC2)n1 | i | i | i | i | 6* | 32%* | 39%* | i
Cc1ccc(SC(CC(=O)c2ccc(F)cc2)C(=O)O)cc1 (stereo unspecified) | i | i | i | i | i | . | i | i
CC(C)c1ccc(N(CC(=O)NCc2ccc(F)cc2)C(=O)c2csnn2)cc1 | i | i | i | i | i | . | . | .
Cc1ccc(C(CC(=O)c2ccc(Cl)cc2)C(=O)O)cc1 (stereo unspecified) | i | i | i | i | i | . | . | .
O=S(=O)(Nc1ccc(N=Nc2ccc(O)c3ccccc23)cc1)c1ccccc1 | i | i | i | i | 4.7* | 5.5%* | i | i
CCOCCCNC(=O)CN1C(=O)COc2ccc(S(=O)(=O)N3CCC(C)CC3)cc21 | i | i | i | i | i | i | i | i
CCOC(=O)C(=CNc1ccc(Oc2cncc(Cl)c2)nc1)C(=O)OCC | i | i | i | i | i | . | . | .
Cc1noc(NS(=O)(=O)c2ccc(N/C=C\C(=O)c3ccccc3)cc2)c1C | i | i | i | i | i | . | i | i
CC(C)=CCc1c(O)cc2c(=O)c3ccc(O)cc3oc2c1O | i | i | i | i | 11* | 9.0%* | i | i
O=C(/C=C/c1ccccc1)/C=C/c1ccccc1 | i | i | i | i | 6.3* | 27%* | 38%* | i
CC(C)NC(=S)N/N=C/c1cc(Br)ccc1O | i | i | i | i | 5.8* | 12%* | i | i
CC1(C)CC(=O)C(=Cc2cn(-c3ccccc3)nc2-c2ccccc2)C(=O)C1 | i | i | i | i | i | i | i | i
CC(C)NC(=O)C(=O)NCCC1CCCCN1S(=O)(=O)c1cccs1 (stereo unspecified) | i | i | i | i | i | . | . | .
COc1ccccc1NC(=O)CC1S/C(=N/N=C2\CCCc3ccccc32)NC1=O (stereo unspecified) | i | i | i | i | 6.1* | 60%* | 62%* | i
CC(=O)N1CCC(=NNc2ccnc3cc(Cl)ccc23)CC1 | i | i | i | i | 6.9* | 28%* | i | i
CCn1cc([N+](=O)[O-])c(C(=O)N2N=C(c3ccc(O)c(OC)c3)CC2c2ccccc2O)n1 (stereo unspecified) | i | i | i | i | i | . | i | i
